{
  "source": "ChEMBL document CHEMBL4052710",
  "about": "(Bioorg Med Chem Lett, 2017)",
  "key": {"T47D [1]": {"tested_on": "T47D", "test": "Induction of apoptosis in human T47D cells assessed as necrotic cells level at 1 uM incubated for 48 hrs by annexin V-FITC and propidium iodide staining based flow cytometry (reference value: 2.79%)", "type": "functional"}, "[2]": {"biological_target": "CDK6/cyclin D3 (Homo sapiens) (UniProt P30281+Q00534)", "test": "Inhibition of human CDK6/CyclinD3 at 1 uM by enzymatic radiometric assay", "type": "protein-complex assay"}, "T47D [3]": {"tested_on": "T47D", "test": "Induction of apoptosis in human T47D cells assessed as late apoptotic cells level at 1 uM incubated for 48 hrs by annexin V-FITC and propidium iodide staining based flow cytometry (reference value: 0.48%)", "type": "functional"}, "HeLa": {"tested_on": "HeLa", "test": "Growth inhibition of human HeLa cells incubated for 72 hrs at 1 uM by CCK8 assay", "type": "functional", "conditions": "read-out: GI", "in_short": "(§1)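 CCK8 viability assay on a panel of human cancer cell lines, with an initial screen at fixed concentrations of 1 µM and 10 µM.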"}, "NCI-H1299": {"tested_on": "NCI-H1299", "test": "Growth inhibition of human H1299 cells incubated for 72 hrs at 1 uM by CCK8 assay", "type": "functional", "conditions": "NCI-H1299, 72 h, read-out: GI", "in_short": "as §1"}, "CDK4/Cyclin D3": {"biological_target": "CDK4/Cyclin D3 (Homo sapiens, UniProt P11802)", "sequence (P11802 whole entry)": "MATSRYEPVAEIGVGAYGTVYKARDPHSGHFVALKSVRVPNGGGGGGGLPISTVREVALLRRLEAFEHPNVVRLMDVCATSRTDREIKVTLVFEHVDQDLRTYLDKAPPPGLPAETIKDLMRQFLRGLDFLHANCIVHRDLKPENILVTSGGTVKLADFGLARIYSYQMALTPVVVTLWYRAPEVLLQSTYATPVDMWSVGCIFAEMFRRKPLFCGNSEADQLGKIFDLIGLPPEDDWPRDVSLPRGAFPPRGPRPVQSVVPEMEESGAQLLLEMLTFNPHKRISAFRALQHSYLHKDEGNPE", "sequence (P30281 whole entry, further chain)": "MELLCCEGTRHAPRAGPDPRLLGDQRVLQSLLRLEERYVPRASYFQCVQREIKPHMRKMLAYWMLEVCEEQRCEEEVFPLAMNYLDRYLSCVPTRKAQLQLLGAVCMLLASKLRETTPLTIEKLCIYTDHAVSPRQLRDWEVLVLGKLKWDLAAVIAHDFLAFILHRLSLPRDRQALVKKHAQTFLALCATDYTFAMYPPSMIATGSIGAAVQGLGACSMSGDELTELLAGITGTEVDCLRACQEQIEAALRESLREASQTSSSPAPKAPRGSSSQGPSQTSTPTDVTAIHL", "test": "Inhibition of human CDK4/CyclinD3 by enzymatic radiometric assay", "type": "protein-complex assay", "in_short": "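CDK4 activity measured with the Eurofins KinaseProfiler. IC50 and inhibition values are means of two independent experiments.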"}, "[4]": {"biological_target": "CDK7/Cyclin H/MNAT1 (Homo sapiens) (UniProt P51946+P50613+P51948)", "test": "Inhibition of human CDK7/CyclinH/MAT1 at 1 uM by enzymatic radiometric assay", "type": "protein-complex assay"}, "T47D [5]": {"tested_on": "T47D", "test": "Induction of cell cycle arrest in human T47D cells assessed as increase in G0/G1 phase accumulation at 0.1 to 1 uM incubated for 24 hrs by flow cytometry", "type": "functional, cell-based", "in_short": "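Cells were treated for 24 h with compound at 0.1, 0.5 and 1 µM, with LEE011 or vehicle (DMSO) alongside. Cell-cycle phase distribution was then determined by flow cytometry.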"}, "T47D [6]": {"tested_on": "T47D", "test": "Growth inhibition of human T47D cells incubated for 72 hrs by CCK8 assay", "type": "functional, cell-based"}, "OVCAR-5 [7]": {"tested_on": "OVCAR-5", "test": "Growth inhibition of human OVCAR5 cells incubated for 72 hrs at 10 uM by CCK8 assay", "type": "functional", "conditions": "OVCAR-5, 72 h, read-out: GI", "in_short": "as §1"}, "NCI-H460 [8]": {"tested_on": "NCI-H460", "test": "Growth inhibition of human H460 cells incubated for 72 hrs at 1 uM by CCK8 assay", "type": "functional", "conditions": "NCI-H460, 72 h, read-out: GI", "in_short": "as §1"}, "T47D [9]": {"tested_on": "T47D", "test": "Induction of apoptosis in human T47D cells assessed as early apoptotic cells level at 0.25 uM incubated for 48 hrs by annexin V-FITC and propidium iodide staining based flow cytometry (reference value: 0.75%)", "type": "functional"}, "T47D [10]": {"tested_on": "T47D", "test": "Induction of apoptosis in human T47D cells assessed as necrotic cells level at 0.5 uM incubated for 48 hrs by annexin V-FITC and propidium iodide staining based flow cytometry (reference value: 2.79%)", "type": "functional"}, "[11]": {"biological_target": "T1, Cyclin-dependent kinase 5/CDK5 activator 1 (Homo sapiens) (UniProt Q00535+Q15078)", "T1 sequence (Q00535 whole entry)": "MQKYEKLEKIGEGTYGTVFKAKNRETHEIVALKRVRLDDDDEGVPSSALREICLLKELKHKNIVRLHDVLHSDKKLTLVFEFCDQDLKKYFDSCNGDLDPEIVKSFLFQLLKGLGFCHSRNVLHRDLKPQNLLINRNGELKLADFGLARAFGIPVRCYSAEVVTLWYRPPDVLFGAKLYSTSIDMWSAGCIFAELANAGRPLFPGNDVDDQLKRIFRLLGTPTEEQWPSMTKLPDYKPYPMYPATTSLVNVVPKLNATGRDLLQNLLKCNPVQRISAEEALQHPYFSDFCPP", "T1 sequence (Q15078 99-307 partner limits assumed)": "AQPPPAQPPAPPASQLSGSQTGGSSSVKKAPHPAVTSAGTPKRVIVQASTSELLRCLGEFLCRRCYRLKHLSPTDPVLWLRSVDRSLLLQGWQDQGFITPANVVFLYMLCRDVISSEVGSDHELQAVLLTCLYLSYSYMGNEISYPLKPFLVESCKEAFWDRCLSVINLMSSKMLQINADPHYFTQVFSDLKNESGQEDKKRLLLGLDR", "test": "Inhibition of human CDK5/p35 at 1 uM by enzymatic radiometric assay", "type": "protein-complex assay"}, "T47D [12]": {"tested_on": "T47D", "test": "Inhibition of cell migration of human T47D cells at 0.5 to 5 uM incubated for 16 hrs by transwell cell migration assay", "type": "functional, cell-based", "in_short": "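T47D cells were assayed by transwell migration. After 16 h incubation, migrated cells were counted by microscope in five random fields per chamber.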"}, "T47D [13]": {"tested_on": "T47D", "test": "Induction of apoptosis in human T47D cells assessed as viable cells level at 1 uM incubated for 48 hrs by annexin V-FITC and propidium iodide staining based flow cytometry (reference value: 96%)", "type": "functional"}, "T47D [14]": {"tested_on": "T47D", "test": "Induction of apoptosis in human T47D cells assessed as early apoptotic cells level at 1 uM incubated for 48 hrs by annexin V-FITC and propidium iodide staining based flow cytometry (reference value: 0.75%)", "type": "functional"}, "OVCAR-5 [15]": {"tested_on": "OVCAR-5", "test": "Growth inhibition of human OVCAR5 cells incubated for 72 hrs at 1 uM by CCK8 assay", "type": "functional", "conditions": "OVCAR-5, 72 h, read-out: GI", "in_short": "as §1"}, "SiHa [16]": {"tested_on": "SiHa", "test": "Growth inhibition of human SiHa cells incubated for 72 hrs at 1 uM by CCK8 assay", "type": "functional", "conditions": "read-out: GI", "in_short": "as §1"}, "[17]": {"biological_target": "CDK2/Cyclin A2 (Homo sapiens) (UniProt P24941+P20248)", "test": "Inhibition of human CDK2/CyclinA at 1 uM by enzymatic radiometric assay", "type": "protein-complex assay", "in_short": "(§2)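 Kinase panel run through the Eurofins KinaseProfiler, with compound at a fixed 1 µM. Values are means of two independent experiments.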"}, "T47D [18]": {"tested_on": "T47D", "test": "Induction of apoptosis in human T47D cells assessed as late apoptotic cells level at 0.5 uM incubated for 48 hrs by annexin V-FITC and propidium iodide staining based flow cytometry (reference value: 0.48%)", "type": "functional"}, "A549": {"tested_on": "A549", "test": "Growth inhibition of human A549 cells incubated for 72 hrs at 1 uM by CCK8 assay", "type": "functional", "conditions": "A549, 72 h, read-out: GI", "in_short": "as §1"}, "T47D [19]": {"tested_on": "T47D", "test": "Induction of apoptosis in human T47D cells assessed as early apoptotic cells level at 0.5 uM incubated for 48 hrs by annexin V-FITC and propidium iodide staining based flow cytometry (reference value: 0.75%)", "type": "functional"}, "T47D [20]": {"tested_on": "T47D", "test": "Induction of apoptosis in human T47D cells assessed as necrotic cells level at 0.25 uM incubated for 48 hrs by annexin V-FITC and propidium iodide staining based flow cytometry (reference value: 2.79%)", "type": "functional"}, "[21]": {"biological_target": "CDK9/cyclin T1 (Homo sapiens) (UniProt O60563+P50750)", "test": "Inhibition of human CDK9/CyclinT1 at 1 uM by enzymatic radiometric assay", "type": "protein-complex assay"}, "SiHa [22]": {"tested_on": "SiHa", "test": "Growth inhibition of human SiHa cells incubated for 72 hrs at 10 uM by CCK8 assay", "type": "functional", "conditions": "read-out: GI", "in_short": "as §1"}, "[23]": {"biological_target": "CDK3/Cyclin E (Homo sapiens) (UniProt P24864+Q00526)", "sequence (P24864 whole entry, looked up)": "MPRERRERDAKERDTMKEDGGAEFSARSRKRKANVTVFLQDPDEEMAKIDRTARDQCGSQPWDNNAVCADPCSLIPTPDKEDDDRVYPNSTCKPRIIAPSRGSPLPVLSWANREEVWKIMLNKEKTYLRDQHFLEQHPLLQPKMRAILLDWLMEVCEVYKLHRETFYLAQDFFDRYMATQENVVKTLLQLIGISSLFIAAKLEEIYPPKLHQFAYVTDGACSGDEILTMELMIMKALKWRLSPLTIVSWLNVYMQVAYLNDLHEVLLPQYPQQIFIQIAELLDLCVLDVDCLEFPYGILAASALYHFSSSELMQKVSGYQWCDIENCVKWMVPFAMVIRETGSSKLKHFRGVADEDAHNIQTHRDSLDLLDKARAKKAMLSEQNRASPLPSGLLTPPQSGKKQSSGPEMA", "sequence (Q00526 whole entry, looked up)": "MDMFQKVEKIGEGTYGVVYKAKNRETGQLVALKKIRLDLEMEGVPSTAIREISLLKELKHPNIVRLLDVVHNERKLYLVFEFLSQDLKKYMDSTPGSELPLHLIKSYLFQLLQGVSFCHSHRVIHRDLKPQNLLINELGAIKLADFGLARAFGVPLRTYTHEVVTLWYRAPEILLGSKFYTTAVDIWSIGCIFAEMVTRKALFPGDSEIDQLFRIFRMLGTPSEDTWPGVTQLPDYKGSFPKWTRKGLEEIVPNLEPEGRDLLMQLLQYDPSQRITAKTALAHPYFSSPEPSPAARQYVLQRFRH", "test": "Inhibition of human CDK3/CyclinE at 1 uM by enzymatic radiometric assay", "type": "protein-complex assay", "in_short": "as §2"}, "[24]": {"biological_target": "CDK4/Cyclin D3 (Homo sapiens) (UniProt P11802+P30281)", "test": "Inhibition of human CDK4/CyclinD3 at 1 uM by enzymatic radiometric assay", "type": "protein-complex assay", "in_short": "as §2"}, "T47D [25]": {"tested_on": "T47D", "test": "Induction of apoptosis in human T47D cells assessed as late apoptotic cells level at 5 uM incubated for 48 hrs by annexin V-FITC and propidium iodide staining based flow cytometry (reference value: 0.48%)", "type": "functional"}, "MCF7": {"tested_on": "MCF7", "test": "Growth inhibition of human MCF7 cells incubated for 72 hrs by CCK8 assay", "type": "functional, cell-based", "conditions": "MCF7, 72 h"}, "T47D [26]": {"tested_on": "T47D", "test": "Growth inhibition of human T47D cells incubated for 72 hrs at 10 uM by CCK8 assay", "type": "functional", "conditions": "read-out: GI", "in_short": "as §1"}, "T47D [27]": {"tested_on": "T47D", "test": "Induction of apoptosis in human T47D cells assessed as viable cells level at 0.5 uM incubated for 48 hrs by annexin V-FITC and propidium iodide staining based flow cytometry (reference value: 96%)", "type": "functional"}, "T47D [28]": {"tested_on": "T47D", "test": "Induction of apoptosis in human T47D cells assessed as viable cells level at 5 uM incubated for 48 hrs by annexin V-FITC and propidium iodide staining based flow cytometry (reference value: 96%)", "type": "functional"}, "NCI-H460 [29]": {"tested_on": "NCI-H460", "test": "Growth inhibition of human H460 cells incubated for 72 hrs at 10 uM by CCK8 assay", "type": "functional", "conditions": "NCI-H460, 72 h, read-out: GI", "in_short": "as §1"}, "[30]": {"biological_target": "Cyclin-dependent kinase 1/cyclin B1 (Homo sapiens) (UniProt P06493+P14635)", "sequence (P06493 whole entry, looked up)": "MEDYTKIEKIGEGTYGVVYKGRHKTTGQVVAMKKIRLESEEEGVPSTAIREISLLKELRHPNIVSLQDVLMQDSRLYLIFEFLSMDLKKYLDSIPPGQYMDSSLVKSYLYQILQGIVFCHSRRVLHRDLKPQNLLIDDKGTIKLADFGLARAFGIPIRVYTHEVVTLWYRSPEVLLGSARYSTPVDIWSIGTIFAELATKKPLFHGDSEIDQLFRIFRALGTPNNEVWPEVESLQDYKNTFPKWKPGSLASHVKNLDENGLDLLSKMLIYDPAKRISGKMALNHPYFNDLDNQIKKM", "sequence (P14635 whole entry, looked up)": "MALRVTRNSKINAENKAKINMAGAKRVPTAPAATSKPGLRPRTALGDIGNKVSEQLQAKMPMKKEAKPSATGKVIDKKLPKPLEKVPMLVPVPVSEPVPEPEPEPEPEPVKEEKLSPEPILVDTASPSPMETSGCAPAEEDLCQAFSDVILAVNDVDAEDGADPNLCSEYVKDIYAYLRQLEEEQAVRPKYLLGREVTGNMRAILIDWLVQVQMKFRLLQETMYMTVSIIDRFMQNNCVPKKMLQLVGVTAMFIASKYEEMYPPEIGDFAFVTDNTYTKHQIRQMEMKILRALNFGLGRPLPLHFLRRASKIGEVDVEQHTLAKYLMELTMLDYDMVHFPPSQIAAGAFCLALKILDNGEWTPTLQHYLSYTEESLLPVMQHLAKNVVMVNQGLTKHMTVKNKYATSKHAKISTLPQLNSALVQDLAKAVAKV", "test": "Inhibition of human CDK1/CyclinB at 1 uM by enzymatic radiometric assay", "type": "protein-complex assay", "in_short": "as §2"}, "[31]": {"biological_target": "T1, Cyclin-dependent kinase 5/CDK5 activator 1 (Homo sapiens)", "test": "Inhibition of human CDK5/p25 at 1 uM by enzymatic radiometric assay", "type": "protein-complex assay"}},
  "note": "The source made the active and inactive calls. The calls are words filed in the database; no cut-off is given here.",
  "data": [
    {"smiles": "CN(C)C(=O)c1cc2cnc(Nc3ccc(NC(=O)C4(C(=O)Nc5ccc(F)cc5)CC4)cc3)nc2n1C1CCCC1", "values": [
      {"measurement": "Activity", "setting": "T47D [1]", "value": 1.39, "unit": "%"},
      {"measurement": "inhibition", "setting": "[2]", "value": 71, "unit": "%"},
      {"measurement": "Activity", "setting": "T47D [3]", "value": 4.98, "unit": "%"},
      {"measurement": "inhibition of growth at 1 µM", "setting": "HeLa", "value": 49.8, "unit": "%"},
      {"measurement": "inhibition of growth at 1 µM", "setting": "NCI-H1299", "value": 93.3, "unit": "%"},
      {"measurement": "IC50", "setting": "CDK4/Cyclin D3", "value": 142, "unit": "nM"},
      {"measurement": "inhibition", "setting": "[4]", "value": 7, "unit": "%"},
      {"measurement": "Activity", "setting": "T47D [5]", "value": "Active"},
      {"measurement": "IC50", "setting": "T47D [6]", "value": 358, "unit": "nM"},
      {"measurement": "inhibition of growth at 10 µM", "setting": "OVCAR-5 [7]", "value": 79.7, "unit": "%"},
      {"measurement": "inhibition of growth at 1 µM", "setting": "NCI-H460 [8]", "value": 79.9, "unit": "%"},
      {"measurement": "Activity", "setting": "T47D [9]", "value": 0.52, "unit": "%"},
      {"measurement": "Activity", "setting": "T47D [10]", "value": 2.69, "unit": "%"},
      {"measurement": "inhibition", "setting": "[11]", "value": 81, "unit": "%"},
      {"measurement": "inhibition", "setting": "T47D [12]", "value": "Active"},
      {"measurement": "Activity", "setting": "T47D [13]", "value": 90.5, "unit": "%"},
      {"measurement": "Activity", "setting": "T47D [14]", "value": 3.16, "unit": "%"},
      {"measurement": "inhibition of growth at 1 µM", "setting": "OVCAR-5 [15]", "value": 65.4, "unit": "%"},
      {"measurement": "inhibition of growth at 1 µM", "setting": "SiHa [16]", "value": 36.5, "unit": "%"},
      {"measurement": "inhibition", "setting": "[17]", "value": 29, "unit": "%"},
      {"measurement": "Activity", "setting": "T47D [18]", "value": 3.58, "unit": "%"},
      {"measurement": "inhibition of growth at 1 µM", "setting": "A549", "value": 86.6, "unit": "%"},
      {"measurement": "Activity", "setting": "T47D [19]", "value": 0.65, "unit": "%"},
      {"measurement": "Activity", "setting": "T47D [20]", "value": 2.01, "unit": "%"},
      {"measurement": "inhibition", "setting": "[21]", "value": 98, "unit": "%"},
      {"measurement": "inhibition of growth at 10 µM", "setting": "SiHa [22]", "value": 98, "unit": "%"},
      {"measurement": "inhibition", "setting": "[23]", "value": 65, "unit": "%"},
      {"measurement": "inhibition", "setting": "[24]", "value": 102, "unit": "%"},
      {"measurement": "Activity", "setting": "T47D [25]", "value": 5.29, "unit": "%"},
      {"measurement": "IC50", "setting": "MCF7", "value": 338, "unit": "nM"},
      {"measurement": "inhibition of growth at 10 µM", "setting": "T47D [26]", "value": 105, "unit": "%"},
      {"measurement": "Activity", "setting": "T47D [27]", "value": 93.1, "unit": "%"},
      {"measurement": "Activity", "setting": "T47D [28]", "value": 85, "unit": "%"},
      {"measurement": "inhibition of growth at 10 µM", "setting": "NCI-H460 [29]", "value": 102, "unit": "%"},
      {"measurement": "inhibition", "setting": "[30]", "value": 73, "unit": "%"},
      {"measurement": "inhibition", "setting": "[31]", "value": 86, "unit": "%"}
    ]}
  ]
}
